ChEMBL document CHEMBL1153929, “Exploration and synthesis of curcumin analogues with improved structural stability both in vitro and in vivo as cytotoxic agents” (Bioorg Med Chem, 2009)

Assays:
[1] = Hydrolytic stability assessed as compound degradation at 2 mg in sodium dihydrogen phosphate buffered 0.3% sodium carboxymethylcellulose solution at pH 7.4 after 45 hrs by HPLC; format: physicochemical; settings: read-out: Activity
Method in brief: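 2 mg of sample was vortexed into 1 ml of 0.3% (w/v) CMCNa solution in phosphate buffer at pH 7.4 and kept in the dark at 37 °C. HPLC peak areas were recorded. Degradation = (area at 0 h − area at end time) / area at 0 h × 100%.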

[2] = Mean residence time (0 to infinity) in healthy Sprague-Dawley rat at 500 mg/kg, po administered as single dose; format: ADME, organism-based; set-up: dose 500 mg/kg, route oral; settings: in vivo
Method in brief: (§1)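 Four rats per group, dosed once by oral gavage at 500 mg/kg, suspended with the aid of 1% CMCNa. Blood (0.5 ml) was taken from the orbital venous plexus at 0.083, 0.25, 0.5, 1, 2, 4 and 8 h. Plasma (200 µl) was extracted with ethyl acetate/chloroform and assayed by isocratic HPLC on an ODS2 column. Parameters came from non-compartmental analysis.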

[3] = Metabolic stability in Sprague-Dawley rat plasma assessed as drug recovery at 0.8 ug/ml by RP-HPLC; format: ADME, cell-free; settings: read-out: Stability
[4] = Cytotoxicity against human LS 174T cells after 72 hrs by MTT assay; format: functional, cell-based; settings: LS174T
Method in brief: (§2)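 Cells were plated at 5000 per well in 1640 medium with 5% heat-inactivated calf serum and penicillin/streptomycin, at 37 °C and 5% CO2. After 24 h, compounds in DMSO were added at final 100, 33.3, 11.1 and 3.7 µg/ml for 72 h. MTT (5 mg/ml in 0.9% NaCl) was then added for 3 h, the formazan dissolved in DMSO, and absorbance read at 570 nm.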

[5] = AUC (0 to infinity) in healthy Sprague-Dawley rat at 500 mg/kg, po administered as single dose; format: ADME, organism-based; set-up: dose 500 mg/kg, route oral, time infinity; settings: plasma; method in brief: as §1
[6] = Tmax in healthy Sprague-Dawley rat at 500 mg/kg, po administered as single dose; format: ADME, organism-based; set-up: dose 500 mg/kg, route oral; settings: in vivo; method in brief: as §1
[7] = Metabolic stability in Sprague-Dawley rat plasma assessed as drug recovery at 3.2 ug/ml by RP-HPLC; format: ADME, cell-free; settings: read-out: Stability
[8] = Cmax in healthy Sprague-Dawley rat at 500 mg/kg, po administered as single dose; format: ADME, organism-based; set-up: dose 500 mg/kg, route oral; settings: in vivo; method in brief: as §1
[9] = Metabolic stability in Sprague-Dawley rat plasma assessed as drug recovery at 0.2 ug/ml by RP-HPLC; format: ADME, cell-free; settings: read-out: Stability
[10] = AUC (0 to t) in healthy Sprague-Dawley rat at 500 mg/kg, po administered as single dose; format: ADME, organism-based; set-up: dose 500 mg/kg, route oral; settings: plasma; method in brief: as §1
[11] = Half life in healthy Sprague-Dawley rat at 500 mg/kg, po administered as single dose; format: ADME, organism-based; set-up: dose 500 mg/kg, route oral; settings: in vivo; method in brief: as §1
[12] = Apparent oral clearance in healthy Sprague-Dawley rat at 500 mg/kg, po administered as single dose; format: ADME, organism-based; set-up: dose 500 mg/kg, route oral; settings: in vivo; method in brief: as §1
CNE = test: Cytotoxicity against human CNE cells after 72 hrs by MTT assay; format: functional, cell-based; method in brief: as §2
[13] = Mean residence time (0 to t) in healthy Sprague-Dawley rat at 500 mg/kg, po administered as single dose; format: ADME, organism-based; set-up: dose 500 mg/kg, route oral; settings: in vivo; method in brief: as §1
HeLa = test: Cytotoxicity against human HeLa cells after 72 hrs by MTT assay; format: functional, cell-based; method in brief: as §2
BGC-823 = test: Cytotoxicity against human BGC823 cells after 72 hrs by MTT assay; format: functional, cell-based; settings: BGC-823, 72 h; method in brief: as §2
[14] = Metabolic stability in Sprague-Dawley rat plasma assessed as drug recovery at 12.8 ug/ml by RP-HPLC; format: ADME, cell-free; settings: read-out: Stability
PC-3 = test: Cytotoxicity against human PC3 cells after 72 hrs by MTT assay; format: functional, cell-based; settings: PC-3, 72 h; method in brief: as §2
[15] = Chemical stability assessed as half life in pH 8 buffer containing 10% cyclodextrins; format: physicochemical
[16] = Drug level in bile of patient with cancer at 3.6 g/day by HPLC; format: ADME, tissue-based; settings: human, in vivo; read-out: Drug uptake
[17] = Plasma concentration in healthy Sprague-Dawley rat at 500 mg/kg, po administered as single dose after 2 hrs; format: ADME, organism-based; set-up: dose 500 mg/kg, route oral; settings: read-out: Drug uptake; method in brief: as §1
Blood [18] = test: Drug level in peripheral blood of patient with cancer at 3.6 g/day by HPLC; format: ADME, tissue-based; settings: human, read-out: Drug uptake
HL-60 (human) = test: Cytotoxicity against human HL60 cells after 72 hrs by MTT assay; settings: HL-60, 72 h
Blood [19] = test: Drug level in portal blood of patient with cancer at 3.6 g/day by HPLC; format: ADME, tissue-based; settings: human, read-out: Drug uptake
[20] = Metabolic stability in Sprague-Dawley rat plasma assessed as drug recovery at 0.05 ug/ml by RP-HPLC; format: ADME, cell-free; settings: read-out: Stability
KB (human) = test: Cytotoxicity against human KB cells after 72 hrs by MTT assay
Liver = test: Drug level in liver of patient with cancer at 3.6 g/day by HPLC; format: ADME, tissue-based; settings: human, in vivo; read-out: Drug uptake
[21] = Chemical stability assessed as compound degradation in 0.1 M phosphate buffer at pH 7.2 within 30 mins; format: physicochemical; settings: read-out: Activity

Molecule `COc1cc(/C=C/C(=O)/C=C/c2ccc(O)c(OC)c2)ccc1O` has a degraded at 45 h [1] of 0%, an MRT inf [2] of 8.48 h and a remaining at 0.8 ug/ml [3] of 98.3%. The IC50 [4] was 3.7 µM, the AUC(0-inf) [5] was 4910 ng·h/mL and the Tmax [6] was 1 h. For the same molecule, the remaining at 3.2 ug/ml [7] was 97.6%, the Cmax [8] was 822 ng/mL and the remaining at 0.2 ug/ml [9] was 96.4%. The AUC(0-t) [10] was 2960 ng·h/mL, the half-life [11] was 5.96 h and the CL/F [12] was 2090 mL/min/kg. It also gave an IC50 (CNE) of 6.8 µM and an MRT last [13] of 2.96 h.
Molecule `O=C(/C=C/c1ccccc1Br)/C=C/c1ccccc1Br` has a degraded at 45 h [1] of 0%, an IC50 (HeLa) of 34.2 µM and an MRT inf [2] of 4.16 h. It also gave an IC50 (BGC-823) of 16.1 µM, an IC50 [4] of 4 µM and an AUC(0-inf) [5] of 14900 ng·h/mL. The Tmax [6] was 0.25 h, the remaining at 3.2 ug/ml [7] was 97.1% and the Cmax [8] was 4100 ng/mL. The remaining at 0.2 ug/ml [9] was 96.5%, the remaining at 12.8 ug/ml [14] was 95.2% and the IC50 (PC-3) was 15.4 µM. It also gave an AUC(0-t) [10] of 12100 ng·h/mL, a half-life [11] of 2.92 h and a CL/F [12] of 650 mL/min/kg. For the same molecule, the MRT last [13] was 2.49 h.
Molecule `COc1cc(/C=C/C(=O)CC(=O)/C=C/c2ccc(O)c(OC)c2)ccc1O` [CURCUMIN] has a degraded at 45 h [1] greater than 64%, an IC50 (HeLa) of 17.5 µM and a half-life [15] of 10.5 h. It also gave an MRT inf [2] of 22.7 h, an IC50 (BGC-823) of 16.7 µM and a concentration [16] of 1300 nM. The IC50 [4] was 6.4 µM, the concentration at 2 h [17] was 40 ng/mL and the concentration (Blood [18]) was 1300 nM. For the same molecule, the AUC(0-inf) [5] was 672 ng·h/mL, the IC50 (HL-60 (human)) was 11.6 µM and the Tmax [6] was 0.5 h. It also gave a concentration (Blood [19]) of 1300 nM, a remaining at 3.2 ug/ml [7] of 98.7% and a Cmax [8] of 91 ng/mL. For the same molecule, the remaining at 0.05 ug/ml [20] was 97.7%, the remaining at 0.2 ug/ml [9] was 98.2% and the IC50 (PC-3) was 15 µM. For the same molecule, the AUC(0-t) [10] was 275 ng·h/mL, the half-life [11] was 2.41 h and the IC50 (CNE) was 32.8 µM. The IC50 (KB (human)) was 35.9 µM, the concentration (Liver) was 1300 nM and the MRT last [13] was 3.44 h. For the same molecule, the degraded at 0.5 h [21] was 92%.
